Source: ChEMBL document CHEMBL1123391, “Synthesis and investigation of the beta-adrenoceptor agonist and platelet antiaggregatory properties of 1,7,8-trisubstituted 2,3,4,5-tetrahydro-1H-2-benzazepine analogues of trimetoquinol” (J Med Chem, 1986)

Columns and labels:
Format in all cases: functional, organism-based
Homo sapiens [1] = organism: Homo sapiens; assay: Inhibitory activity against endoperoxide (U-46,619 2 uM) induced aggregation in Human Platelets; NI is No Inhibitory activity up to a concentration of 400 uM
Outline: (§1)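 Washed platelets from drug-free (≥10 days) human volunteers, suspended in modified Tyrode's solution pH 7.4 at 3 × 10^8/mL. Compound preincubated 3 min at 37 °C before agonist addition. Aggregation read turbidometrically (Born method, Mustard modification) in a dual-channel aggregometer. Values mean ± SEM from four to six donors; tested up to 400 μM.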

Homo sapiens [2] = organism: Homo sapiens; assay: Inhibitory activity against phospholipase C (PLC 0.05 U/mL) induced aggregation in Human Platelets; outline: as §1
Homo sapiens [3] = organism: Homo sapiens; assay: Inhibitory activity against thrombin (0.03 U/mL) induced aggregation in Human Platelets; NI is No Inhibitory activity up to a concentration of 400 uM; outline: as §1
Homo sapiens [4] = organism: Homo sapiens; assay: Inhibitory activity against endoperoxide (U-46,619 2 uM) induced aggregation in Human Platelets; outline: as §1
Homo sapiens [5] = organism: Homo sapiens; assay: Inhibitory activity against thrombin (0.03 U/mL) induced aggregation in Human Platelets; outline: as §1

IC50 (Homo sapiens [1])	IC50 (Homo sapiens [3])	IC50 (Homo sapiens [4])	IC50 (Homo sapiens [5])	Compound	IC50 (Homo sapiens [2])
No inhibition	No inhibition	–	–	COc1cc(CC2NCCCc3cc(O)c(O)cc32)cc(OC)c1OC (configuration not stated)	30 µM
–	–	0.14 µM	150 µM	COc1cc(C[C@H]2NCCc3cc(O)c(O)cc32)cc(OC)c1OC	175 µM
No inhibition	No inhibition	–	–	COc1cc(CC2NCCCc3cc4c(cc32)OCO4)cc(OC)c1OC (configuration not stated)	3 µM
–	–	11 µM	50 µM	COc1cc(C[C@@H]2NCCc3cc(O)c(O)cc32)cc(OC)c1OC [TRETOQUINOL]	50 µM
